Measurements pooled from the literature.
Lines come from different studies, so protocols differ.
Target: Maternal embryonic leucine zipper kinase (MELK, Homo sapiens, UniProt Q14680)

SMILES | read-out | mode | technique | concentration | endpoint | result
FC(F)(F)Oc1cccc(-c2cnc3ccc(-c4ccncc4)nn23)c1 | enzyme activity | inhibitor | radiometric | 1 µM | activity vs control | 84%
C[C@H](c1cccc(C#N)c1)n1cc(Cl)cc(C(N)=O)c1=N | cell-free assay | – | competition with immobilised ligand | 1 µM | remaining binding | 74%
CC(C)(C)C(=O)c1sc(NC2CCCCC2)nc1N | enzyme activity | inhibitor | – | 10 µM | remaining activity | 89%
Cc1noc([C@H]2C[C@@H](c3ccc(C(F)(F)F)cc3)CN(C(=O)N3CCS(=O)(=O)C3)C2)n1 | cell-free assay | – | competition with immobilised ligand | 1 µM | remaining binding | 100%
CNC(=O)c1cc(Oc2ccc(NC(=O)Nc3ccc(Cl)c(C(F)(F)F)c3)cc2)ccn1 | enzyme activity | inhibitor | – | 10 µM | inhibition | 13%
COc1cc(Nc2cnc(C#N)c(O[C@H](C)CN(C)C)n2)ncc1-c1cnn(C)c1 | enzyme activity | inhibitor | radiometric | 1 µM | remaining activity | 109%
CCS(=O)(=O)c1cc2cc(C[C@@](O)(CC(C)(C)c3ccc(F)cc3C(N)=O)C(F)(F)F)[nH]c2cn1 | cell-free assay | – | competition with immobilised ligand | 1 µM | remaining binding | 100%
Nc1nc(NC2CCCCC2)sc1C(=O)c1ccccc1 | enzyme activity | inhibitor | – | 10 µM | remaining activity | 70%
O=C(Nc1cnn(-c2csc(C(=O)NC3COC3)c2)c1)Nc1c(F)cccc1Cl | enzyme activity | inhibitor | – | 5 µM | remaining activity | 61.4%
Cc1ccc(C(=O)Nc2ccc(CN3CCN(C)CC3)c(C(F)(F)F)c2)cc1C#Cc1cnc2cccnn12 | enzyme activity | inhibitor | – | 23.5 nM | remaining activity | 61%
Cc1ccc(Nc2nccc(N(C)c3ccc4c(C)n(C)nc4c3)n2)cc1S(N)(=O)=O | enzyme activity | inhibitor | – | 10 µM | inhibition | 16%
FC(F)c1nc2ccccc2n1-c1nc(N2CCOCC2)nc(N2CCOCC2)n1 | enzyme activity | inhibitor | – | 10 µM | remaining activity | 91%
Cc1cnc(NC2CCOCC2)nc1-n1cnc(C(=O)NC(CN)c2cc(F)cc(Cl)c2)c1 (centres unmarked) | enzyme activity | inhibitor | radiometric | 1 µM | remaining activity | 49%
C[C@H](NC(=O)c1cnc2n1[C@](C)(Cc1ccc(C#N)cc1)C(=O)N2c1cc(Cl)c(F)c(Cl)c1)C(=O)NC1(c2ccccn2)CC1 | cell-free assay | – | competition with immobilised ligand | 1 µM | remaining binding | 86%
CN(c1ncccc1CNc1nc(Nc2ccc3c(c2)CC(=O)N3)ncc1C(F)(F)F)S(C)(=O)=O | enzyme activity | inhibitor | – | 1 µM | inhibition | 90.4%
Nc1ncnc2occ(-c3ccc(NC(=O)Nc4cc(C(F)(F)F)ccc4F)cc3)c12 | cell-free assay | inhibitor | – | 20 µM | remaining signal | 8.1%

SMILES | read-out | mode | technique | concentration | endpoint | result
CCOC(=O)c1cc2cc(-c3cc(C(=O)NCc4ccc(C(=O)O)cc4)nn3C)ccc2[nH]1 | cell-free assay | – | competition with immobilised ligand | 0.1 µM | remaining binding | 100%
COc1cc2ncnc(Nc3ccc(Oc4ccccc4)cc3C)c2cc1OC | enzyme activity | inhibitor | – | 1 µM | inhibition | 0%
CC(C)(C)c1nc(-c2cccc(NS(=O)(=O)c3c(F)cccc3F)c2F)c(-c2ccnc(N)n2)s1 | enzyme activity | inhibitor | radiometric | 1 µM | remaining activity | 27%
C#Cc1cccc(Nc2ncnc3cc(OCCOC)c(OCCOC)cc23)c1 | cell-free assay | – | – | 0.5 µM | remaining signal | 88.6%
CCC(=O)N[C@H]1CC[C@@H](C(=O)N(C)c2ccc(-c3nc4ccccc4o3)cc2)C1 | cell-free assay | – | competition with immobilised ligand | 1 µM | remaining binding | 94%
CCCS(=O)(=O)Nc1ccc(F)c(C(=O)c2c[nH]c3ncc(-c4ccc(Cl)cc4)cc23)c1F | enzyme activity | inhibitor | – | 1 µM | inhibition | < 10%
O=[N+]([O-])c1cccc2[nH]c(CNc3nc(N4CCOCC4)nc4c3ncn4-c3ccsc3)nc12 | binding | – | competition with immobilised ligand | 10 µM | binding vs control | 47%
CC(C)(O)[C@H]1CC[C@H](Nc2ccc3ncc(-c4cccc(C(F)(F)F)c4)n3n2)CC1 | enzyme activity | inhibitor | – | 1 µM | remaining activity | 86.3%
O=C1NC(=O)c2cc(Nc3ccc(F)cc3)c(Nc3ccc(F)cc3)cc21 | cell-free assay | – | – | 0.5 µM | remaining signal | 92%
O=C(Nc1cnn(-c2csc(C(=O)NC3COC3)c2)c1)Nc1ccccc1Cl | enzyme activity | inhibitor | – | 5 µM | remaining activity | 48.7%
N#CCCc1ccc2c(c1)-c1[nH]c3ccc([N+](=O)[O-])cc3c1CC(=O)N2 | cell-free assay | – | – | 0.5 µM | remaining signal | 88.6%
CCN(CC)CCNC(=O)c1c(C)[nH]c(/C=C2\C(=O)Nc3ccc(F)cc32)c1C | enzyme activity | inhibitor | – | 0.3 µM | inhibition | 53%
CC(=O)Nc1c(C(C)=O)c(=O)n(C)c2nc(-c3ccc(Cl)cc3Cl)c(-c3ccc(Cl)cc3)cc12 | cell-free assay | – | competition with immobilised ligand | 1 µM | remaining binding | 100%
COc1cc(/C=C/C(=O)CC(=O)/C=C/c2ccc(O)c(OC)c2)ccc1O | enzyme activity | inhibitor | – | 1 µM | activity vs control | 74%
COc1cc2c(Nc3ccc(Br)cc3F)ncnc2cc1OCC1CCN(C)CC1 | cell-free assay | – | – | 0.5 µM | remaining signal | 94.4%
N#Cc1ccc(Nc2ccc3[nH]c(=O)[nH]c3c2)c(Cl)c1 | cell-free assay | – | competition with immobilised ligand | 1 µM | remaining binding | 95%
